Laboratory results reported in the RNAGym collection of RNA variant scans (doi:10.1126/science.aae0568).
Variants at the floor of the assay were thinned out.

B1: tRNA (parent)
chain: GUUCCGUUGGCGUAAUGGUAACGCGUCUCCCUCCUAAGGAGAAGACUGCGGGUUCGAGUCCCGUACGGAACG

Variants of: B1
Assay: yeast fitness relative to wild type (ratio to wild type); higher = fitter; tRNA-Arg(CCU), competitive growth, 37 C, YPD
Method in brief: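 A pool of Saccharomyces cerevisiae strains, each with a tRNA-Arg(CCU) gene variant at the native genomic locus, was competed in YPD at 37°C for 24 hours across six parallel replicates. The variants had been chemically synthesised at a 3% per-site mutation rate over 69 sites, and gene amplicons before and after competition were read by 100-nucleotide paired-end sequencing. Darwinian fitness relative to wild type rested on changes in genotype frequencies. Genotypes required ≥ 100 starting reads, and estimates < 0.5 were set to 0.5.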

| Variant | yeast fitness |
| --- | --- |
| GUUCCGUUGGCGAAAUGGUAACGCGUCUCCCUCCUAAGGAGAAGACUGCUGGUUCGAGUCCCGUACGCAACG [U13A G50U G68C] | 0.515 |
| GUUCCGUUGGCGAAAUGGUAACGCGUCUCCCUCCUAAGGAGAAGACUGCGGAUUUGAGUCCCGUACGGAACG [U13A G52A C55U] | ≤ 0.5 |
| GUUCCGUUGGCGAAAUGGUAACGCGUCUCCCUCCUAAGGAGAAGACUGCGGGUUCAAGUCCCGUACGGAACG [U13A G56A] | 0.927 |
| GUUCCGUUGGCGAAAUGGUAACGCGUCUCCCUCCUAAGGAGAAGACUGCGGGUUCGAAUCCCGUACGGAACG [U13A G58A] | 1.06 |
| GUUCCGUUGGCGAAAUGGUAACGCGUCUCCCUCCUAAGGAGAAGACUGCGGGUUCGAGUCCCAUACGGAACG [U13A G63A] | 0.853 |
| GUUCCGUUGGCGAAAUGGUAACGCGUCUCCCUCCUAAGGAGAAGACUGCGGGUUCGAGUCCCGUACCGAACG [U13A G67C] | 0.945 |
| GUUCCGUUGGCGAAAUGGUAACGCGUCUCCCUCCUAAGGAGAAGACUGCGGGUUCGAGUCCCGUACGUAACG [U13A G68U] | 0.824 |
| GUUCCGUUGGCGAAAAGGUAACGCGUCUCCCUCCUAAGGAGACGACUGCGGGUUCGAGUCCCGUACGGAACG [U13A U16A A43C] | 0.564 |
| GUUCCGUUGGCGAAAAGGUAACGGGUCUCCCUGCUAAGGAGAAGACUGCGGGUUCGAGUCCCGUACGGAACG [U13A U16A C24G C33G] | ≤ 0.5 |
| GUUCCGUUGGCGAAAAGGUAACGCGUCUCCCUCCUAAGGAGAAGACUGCGGGUACGAGUCCCGUGCGGAACG [U13A U16A U54A A65G] | ≤ 0.5 |
| GUUCCGUUGGCGAAAUGGAAACGGGUUUCCCUGCUAAGGAGAAGACUGCGGCUUCGAGUCCCGUACGGAACG [U13A U19A C24G C27U C33G G52C] | ≤ 0.5 |
| GUUCCGUUGGCGAAAUGGUAACGCGGAUCCCUCCUAAGCAGGAGACUGCGCGUUCGAGUCCCGUACGGAACG [U13A U26G C27A G39C A42G G51C] | ≤ 0.5 |
| GUUCCGUUGGCGAAAUGGUAACGCGUCACGCUCCUAAGGAGAAGAUUGCGGGUUCCAGUCCCGUACGGAACG [U13A U28A C30G C46U G56C] | ≤ 0.5 |
| GUUCCGUUGGCGAAAUGGUAACGCGUCACCUUCCUAAGAAGAAGACUGCGGGUUCGGGUCCCGUACGGAACG [U13A U28A C31U G39A A57G] | ≤ 0.5 |
| GUUCCGUUGGCGAAAUGGUAACGCGUCACCCUCCUAAGGAGAAGACUGCGGGUUCGAGUCCCAUACAGAACG [U13A U28A G63A G67A] | ≤ 0.5 |
| GUUCCGUUGGCGAAAUGGUAACGCGUCACCCUCCUAAGGAGAAGACGGCGGGUUCGAGUCCCGUACGGAACG [U13A U28A U47G] | 0.528 |
| GUUCCGUUGGCGAAAUGGUAACGCGUCCCCCUCCUAAGGAGAAGACUGCGGGUUUGAGUCCCGUACGGAACG [U13A U28C C55U] | 0.741 |
| GUUCCGUUGGCGAAAUGGUAACGCGUCGCCCUCCUAAGGAGAAGACUGCCGGUUCGUGUCCAGUACGGAACG [U13A U28G G50C A57U C62A] | 0.931 |
| GUUCCGUUGGCGAAAUGGUAACGCGUCUCCCACCUAUGGAGAAGACUGCGGGUUCGAGUCCCGUACGGAACG [U13A U32A A37U] | ≤ 0.5 |

| Variant | yeast fitness |
| --- | --- |
| GUUCCGUUGGCGAAAUGGUAACGCGUCUCCCCCCUAAGGAGAAGACUGCGGGUUCGAGUCCCGUCCGGAACG [U13A U32C A65C] | 0.539 |
| GUUCCGUUGGCGAAAUGGUAACGCGUCUCCCCCCUAAGGAGAAGACUGCGGGUUCGAGUCCCGUACAGAGCG [U13A U32C G67A A70G] | 0.547 |
| GUUCCGUUGGCGAAAUGGUAACGCGUCUCCCUCCCAAGGAGAAGAUUGCGGGUUGGAGUCCCGUACGGAACG [U13A U35C C46U C55G] | ≤ 0.5 |
| GUUCCGUUGGCGAAAUGGUAACGCGUCUCCCUCCUAAGGAGAAGACAGCGGGUUCGAGUACCGUACGGCACG [U13A U47A C60A A69C] | 0.525 |
| GUUCCGUUGGCGAAAUGGUAACGCGUCUCCCUCCUAAGGAGAAGACCGCGGGUUCGAGUCCCGUACGGUACG [U13A U47C A69U] | 0.743 |
| GUUCCGUUGGCGAAAUGGUAACGCGUCUCCCUCCUAAGGAGAAGACUGCGGGAUCGAGUCCCGUACGGAACG [U13A U53A] | 0.59 |
| GUUCCGUUGGCGAAAUGGUAACGCGUCUCCCUCCUAAGGAGAAGACUGCGGGAUCGAGUCUCGUACGGAACG [U13A U53A C61U] | ≤ 0.5 |
| GUUCCGUUGGCGAAAUGGUAACGCGUCUCCCUCCUAAGGAGAAGACUGCGGGUUCGAGCCCCGUAAGGAACG [U13A U59C C66A] | ≤ 0.5 |
| GUUCCGUUGGCGCCAUGGUAACGCGUCUCCCUCCUAAGGAGAAGUCUGCGGGUUCGAGUCCCGUAUGGAACG [U13C A14C A45U C66U] | ≤ 0.5 |
| GUUCCGUUGGCGCCACGGUAACGCGUCUCCCUCCUAAGGAGAAGACUGCGGGUUCGAGUCCCGCCCGGAACG [U13C A14C U16C U64C A65C] | ≤ 0.5 |
| GUUCCGUUGGCGCGAUGGUAACGCGUCUCCCUCCUAAGGAGAAGACUGCGGGUUCGAGUCCCGUACGGAACG [U13C A14G] | 0.704 |
| GUUCCGUUGGCGCGAUGGUAACGCGUCUCCCUCCUAAGGAGAAGGCUGCGGGUUCGAGUCCCGUACGGAACG [U13C A14G A45G] | ≤ 0.5 |
| GUUCCGUUGGCGCGAUGGUAACGGGUCUCCCUCCUAAGGAGAAGACUGGGGGUUCGAGUCCCGUACGGGACG [U13C A14G C24G C49G A69G] | ≤ 0.5 |
| GUUCCGUUGGCGCGAUGGUAACGGGUCUCCCUCCUAAGGAGAAGACUGCGGAUUGGAGUCCCGUACGGUACG [U13C A14G C24G G52A C55G A69U] | ≤ 0.5 |
| GUUCCGUUGGCGCUAUGGUAACGCGUCUCCGUCCUAAGGAGAAGACUGCAGGUUCGAGUCCCGUCCGGAACG [U13C A14U C31G G50A A65C] | 0.531 |
| GUUCCGUUGGCGCUAUGGUAACGCGUCUCCCCCCUAAGGAGAAGACUGCGGGUUCGAGUCCCGUACGGAACG [U13C A14U U32C] | 0.53 |
| GUUCCGUUGGCGCACUGGUAAUGCGUCUCCCUCAUAAGGAGAAGACUGCGGGUUCGAGUCCCGUAAGGAACG [U13C A15C C22U C34A C66A] | ≤ 0.5 |
| GUUCCGUUGGCGCAGUGGUAACGCGUCUCCCUCCUAAGGAGAAGACUGCGGGUUCGAGUCCCGUACGGAACG [U13C A15G] | 0.903 |
